Laboratory results reported in ChEMBL document CHEMBL2321860, “2-Arylpyrazolo[4,3-d]pyrimidin-7-amino derivatives as new potent and selective human A3 adenosine receptor antagonists. Molecular modeling studies and pharmacological evaluation” (J Med Chem, 2013).
Active and inactive are the calls of the source. The rule behind the calls is not given here.

Columns and labels:
Adenosine receptor A3 [1] = target: T1, Adenosine receptor A3 (Homo sapiens, UniProt P0DMS8); experiment: Inhibition of human A3 adenosine receptor transfected in CHO cells assessed as inhibition of forskolin-induced cyclic AMP production after 10 mins by competitive protein binding assay in presence of CI-IB-MECA; type: functional, cell-based
T1 sequence (P0DMS8 whole entry): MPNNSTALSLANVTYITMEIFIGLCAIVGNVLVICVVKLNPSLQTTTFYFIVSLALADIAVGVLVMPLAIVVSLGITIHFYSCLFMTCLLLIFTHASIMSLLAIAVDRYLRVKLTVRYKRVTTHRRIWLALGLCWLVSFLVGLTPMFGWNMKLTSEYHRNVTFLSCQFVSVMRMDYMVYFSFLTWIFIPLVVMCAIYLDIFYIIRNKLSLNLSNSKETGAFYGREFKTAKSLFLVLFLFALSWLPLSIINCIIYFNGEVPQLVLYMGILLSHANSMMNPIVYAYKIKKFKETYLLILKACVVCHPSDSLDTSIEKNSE
In short: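 Human A3 CHO cells (1 × 10⁶/assay) preincubated 10 min at 37 °C with adenosine deaminase and Ro 20-1724. Antagonist potency measured against 100 nM Cl-IB-MECA-mediated inhibition of 1 μM forskolin-stimulated cAMP. cAMP quantified by [3H]cAMP competition binding. IC50 by sigmoid regression, mean SEM of four experiments.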

[2] = target: T2, Adenosine receptor A2b (Homo sapiens) (UniProt P29275); experiment: Inhibition of human A2B adenosine receptor transfected in CHO cells assessed as inhibition of NECA-induced cyclic AMP production at 1 uM after 10 mins by competitive protein binding assay; type: cell-based
T2 sequence (whole entry): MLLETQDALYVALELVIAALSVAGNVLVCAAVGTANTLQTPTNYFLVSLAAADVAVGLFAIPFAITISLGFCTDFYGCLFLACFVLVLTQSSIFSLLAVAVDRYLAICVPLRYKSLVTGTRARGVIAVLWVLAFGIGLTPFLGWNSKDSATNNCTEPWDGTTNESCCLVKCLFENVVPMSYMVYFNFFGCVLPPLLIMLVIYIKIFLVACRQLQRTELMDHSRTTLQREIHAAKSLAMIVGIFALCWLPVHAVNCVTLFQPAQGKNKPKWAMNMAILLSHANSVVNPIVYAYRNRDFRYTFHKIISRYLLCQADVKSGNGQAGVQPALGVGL
In short: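 Human A2B CHO cells (1 × 10⁶/assay) preincubated 10 min at 37 °C in buffer with adenosine deaminase (2 IU/mL) and Ro 20-1724. Antagonist inhibition of 200 nM NECA-stimulated cAMP measured; reaction stopped with TCA. cAMP quantified by [3H]cAMP competition with adrenal binding protein. IC50 by sigmoid fit, mean SEM of four experiments; % inhibition at 1 μM.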

Adenosine receptor A2a = Adenosine receptor A2a (Homo sapiens, UniProt P29274); experiment: Displacement of [3H]ZM241385 from human A2A adenosine receptor expressed in CHO cells at 1 uM after 60 mins by scintillation counting analysis; type: cell-based
In short: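 Human A2A CHO membranes (50 μg protein) incubated with 1 nM [3H]ZM-241385 in 50 mM Tris-HCl, 10 mM MgCl2, pH 7.4, for 60 min at 4 °C, using 6–8 concentrations or 1 μM for % inhibition. Nonspecific binding defined with 1 μM ZM-241385. Ki via Cheng–Prusoff, mean SEM of four assays in duplicate.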

[3] = target: T3, Adenosine receptor A3 (Rattus norvegicus) (UniProt P28647); experiment: Displacement of [125I]AB-MECA from rat A3 adenosine receptor expressed in HEK293 cells at 1 uM after 60 mins by scintillation counting analysis; type: cell-based
T3 sequence (whole entry): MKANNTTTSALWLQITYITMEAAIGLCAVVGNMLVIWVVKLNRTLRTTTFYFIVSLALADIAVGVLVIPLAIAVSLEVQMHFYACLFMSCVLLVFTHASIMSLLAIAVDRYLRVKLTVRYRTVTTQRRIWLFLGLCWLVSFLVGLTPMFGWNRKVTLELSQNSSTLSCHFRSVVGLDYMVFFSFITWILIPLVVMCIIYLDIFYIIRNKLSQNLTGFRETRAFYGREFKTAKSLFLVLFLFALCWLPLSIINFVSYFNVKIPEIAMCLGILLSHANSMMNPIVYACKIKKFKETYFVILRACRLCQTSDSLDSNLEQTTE
In short: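 Rat A3 receptor in HEK293 membranes (10 μg protein) incubated with 0.5 nM [125I]AB-MECA in 50 mM Tris-HCl, 10 mM MgCl2, 1 mM EDTA, pH 7.4, for 60 min at 37 °C. Nonspecific binding defined with 1 μM AB-MECA. Filtration then scintillation counting. Output is % inhibition at 1 μM.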

Adenosine receptor A3 [4] = target: T1, Adenosine receptor A3; experiment: Displacement of [125I]AB-MECA from human A3 adenosine receptor expressed in CHO cells after 60 mins by scintillation counting analysis; type: cell-based
Astrocyte = experiment: Antiapoptotic activity against Sprague-Dawley rat astrocytes assessed as reduction of oxaliplatin-induced caspase-3 activity at 0.1 to 10 uM after 4 hrs by fluorimetric assay; type: functional, cell-based
In short: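 Primary cortical astrocytes from newborn (P1–P3) rats, GFAP-positive, used 21 days after isolation and serum-starved overnight. Cells were exposed to 100 μM oxaliplatin for 4 h with test compound co-incubated. Lysates were incubated with 0.025 mM Z-DEVD-R110 at 25 °C for 30 min and read by fluorescence (ex 496/em 520 nm). Output is % of untreated control, mean SEM.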

[5] = target: T4, Adenosine receptor A1 (Homo sapiens) (UniProt P30542); experiment: Displacement of [3H]DPCPX from human A1 adenosine receptor expressed in CHO cells at 1 uM after 120 mins by scintillation counting analysis; type: cell-based
T4 sequence (whole entry): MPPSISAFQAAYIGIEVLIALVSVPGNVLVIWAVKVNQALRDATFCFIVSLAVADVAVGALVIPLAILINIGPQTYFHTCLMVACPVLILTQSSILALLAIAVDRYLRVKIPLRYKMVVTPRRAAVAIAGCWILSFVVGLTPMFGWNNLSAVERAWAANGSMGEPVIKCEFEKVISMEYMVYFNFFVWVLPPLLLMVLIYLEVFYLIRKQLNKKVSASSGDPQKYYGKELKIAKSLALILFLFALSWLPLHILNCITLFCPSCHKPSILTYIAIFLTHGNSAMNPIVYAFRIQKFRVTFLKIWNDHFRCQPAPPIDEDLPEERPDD

[6] = target: T5, Adenosine receptor A3 (Homo sapiens) (UniProt P0DMS8); experiment: Displacement of [125I]AB-MECA from human A3 adenosine receptor expressed in CHO cells at 1 uM after 60 mins by scintillation counting analysis; type: cell-based
T5 sequence (whole entry): T1 sequence (P0DMS8 whole entry)
In short: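 Human A3 CHO membranes (50 μg protein) incubated with 0.5 nM [125I]AB-MECA in 50 mM Tris-HCl, 10 mM MgCl2, 1 mM EDTA, pH 7.4, for 60 min at 37 °C. Nonspecific binding defined with 1 μM AB-MECA. Filtration then counting. Output is % inhibition at 1 μM.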

Adenosine receptor A1 = target: T6, Adenosine receptor A1 (Homo sapiens, UniProt P30542); experiment: Displacement of [3H]DPCPX from human A1 adenosine receptor expressed in CHO cells after 120 mins by scintillation counting analysis; type: cell-based
T6 sequence (P30542 whole entry): T4 sequence (whole entry)

Adenosine receptor A2a, sequence (P29274 whole entry): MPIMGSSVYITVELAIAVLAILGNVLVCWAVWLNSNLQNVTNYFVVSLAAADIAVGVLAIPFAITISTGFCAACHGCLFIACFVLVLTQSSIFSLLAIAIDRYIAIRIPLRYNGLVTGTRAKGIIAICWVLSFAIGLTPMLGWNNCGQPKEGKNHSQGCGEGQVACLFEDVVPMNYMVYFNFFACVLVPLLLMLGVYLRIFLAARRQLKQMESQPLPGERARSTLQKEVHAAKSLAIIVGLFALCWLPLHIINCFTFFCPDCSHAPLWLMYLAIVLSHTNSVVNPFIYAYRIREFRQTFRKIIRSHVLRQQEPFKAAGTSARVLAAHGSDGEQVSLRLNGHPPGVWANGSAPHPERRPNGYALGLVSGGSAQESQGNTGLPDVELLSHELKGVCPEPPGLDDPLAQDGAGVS

SMILES	IC50 (Adenosine receptor A3 [1]) [nM]	inhibition [2] [%]	inhibition (Adenosine receptor A2a) [%]	inhibition [3] [%]	Ki (Adenosine receptor A3 [4]) [nM]	Activity (Astrocyte)	inhibition [5] [%]	inhibition [6] [%]	Ki (Adenosine receptor A1) [nM]
Cc1nc(NC(=O)c2ccccc2)c2nn(-c3ccccc3)cc2n1	19.7	2	1	6	5.6	Active	30	–	–
COc1ccc(-n2cc3nc(C)nc(NC(=O)Cc4ccccc4)c3n2)cc1	–	11	11	–	520	–	9	–	–
COc1ccc(C(=O)Nc2nc(-c3ccccc3)nc3cn(-c4ccccc4)nc23)cc1	–	1	1	–	7.3	–	3	–	–
O=C(Nc1nc(-c2ccccc2)nc2cn(-c3ccccc3)nc12)c1ccccc1	65	2	5	–	20	–	5	–	–
COc1ccc(-n2cc3nc(-c4ccccc4)nc(NC(C)=O)c3n2)cc1	–	1	11	–	98	–	1	–	–
O=C(Nc1nc(-c2ccccc2)nc2cn(-c3ccccc3)nc12)c1cccnc1	–	1	1	–	3.2	–	1	–	–
Cc1nc(NC(=O)Nc2ccccc2)c2nn(-c3ccccc3)cc2n1	–	1	1	–	–	–	1	30	–
Cc1nc(N(C(=O)c2ccco2)C(=O)c2ccco2)c2nn(-c3ccccc3)cc2n1	–	1	1	–	33	–	4	–	–
COc1ccc(-n2cc3nc(-c4ccccc4)nc(NC(=O)c4ccccc4)c3n2)cc1	63	2	1	12	18	Active	3	–	–
Cc1nc2cn(-c3ccccc3)nc2c(=O)[nH]1	–	–	–	–	–	–	1	–	–
CC(=O)Nc1nc(-c2ccccc2)nc2cn(-c3ccccc3)nc12	103	2	5	–	32	–	5	–	–
COc1ccc(-n2cc3nc(-c4ccccc4)nc(N)c3n2)cc1	–	3	35	–	75	–	12	–	–
Cc1nc(N(C(=O)c2ccccc2)C(=O)c2ccccc2)c2nn(-c3ccccc3)cc2n1	115	5	1	–	33	–	6	–	–
O=C(Nc1nc(-c2ccccc2)nc2cn(-c3ccccc3)nc12)c1ccco1	–	1	1	–	24	–	11	–	–
COc1ccc(C(=O)Nc2nc(C)nc3cn(-c4ccccc4)nc23)cc1	–	1	1	–	–	–	4	–	–
CC(=O)Nc1nc(C)nc2cn(-c3ccccc3)nc12	–	5	4	–	300	–	25	–	–

SMILES	IC50 (Adenosine receptor A3 [1]) [nM]	inhibition [2] [%]	inhibition (Adenosine receptor A2a) [%]	inhibition [3] [%]	Ki (Adenosine receptor A3 [4]) [nM]	Activity (Astrocyte)	inhibition [5] [%]	inhibition [6] [%]	Ki (Adenosine receptor A1) [nM]
COc1ccc(-n2cc3nc(C)nc(NC(=O)c4ccccc4)c3n2)cc1	128	1	7	–	35	–	1	–	–
COc1ccc(-n2cc3nc(C)nc(NC(=O)NCc4ccccc4)c3n2)cc1	–	1	7	–	–	–	8	6	–
Cc1nc(NC(=O)c2cccnc2)c2nn(-c3ccccc3)cc2n1	–	1	1	–	5.3	–	12	–	–
O=C(Cc1ccccc1)Nc1nc(-c2ccccc2)nc2cn(-c3ccccc3)nc12	61	2	5	2	18	Active	5	–	–
COc1ccc(-n2cc3nc(C)nc(N)c3n2)cc1	–	2	1	–	–	–	30	38	–
Cc1nc(NC(=O)c2ccncc2)c2nn(-c3ccccc3)cc2n1	–	–	1	–	5.2	–	12	–	–
O=C(Nc1nc(-c2ccccc2)nc2cn(-c3ccccc3)nc12)c1ccncc1	–	1	1	–	25	–	1	–	–
COc1ccc(-n2cc3nc(C)nc(NC(C)=O)c3n2)cc1	–	30	30	–	100	–	30	–	–
Cc1nc(NC(=O)c2ccco2)c2nn(-c3ccccc3)cc2n1	–	1	1	–	20	–	20	–	–
COc1ccc(-n2cc3nc(Cc4ccccc4)nc(N)c3n2)cc1	–	33	37	–	–	–	40	45	–
O=C(c1ccco1)N(C(=O)c1ccco1)c1nc(-c2ccccc2)nc2cn(-c3ccccc3)nc12	–	1	1	–	75	–	3	–	–
Cc1nc(NC(=O)NCc2ccccc2)c2nn(-c3ccccc3)cc2n1	–	10	7	–	–	–	26	1	–
COc1ccc(-n2cc3nc(C)nc(NC(=O)c4ccco4)c3n2)cc1	–	1	6	–	45	–	6	–	–
Cc1nc(NC(=O)Cc2ccccc2)c2nn(-c3ccccc3)cc2n1	–	1	13	–	120	–	–	–	510
COc1ccc(-n2cc3nc(C)nc(NC(=O)Nc4ccccc4)c3n2)cc1	–	13	13	–	–	–	5	1	–
